Source: paper PMC4554820 (Bioorganic & medicinal chemistry, 2015)
Entries after “also recorded” stand apart in the source; their conditions may differ. Counter-ions that a name gives are not always drawn. Like-named read-outs stand apart in the source and are kept apart here.

What was measured:
GAPDH [1] = molecular target: T1, GAPDH (Oryctolagus cuniculus, UniProt P46406); conditions: HPLC-HRMS, cited from earlier work; for Products, GAPDH tryptic peptide V233-R246: comparison/previous work
[2] = PBS buffer, pH = 7.6; cited from earlier work
[3] = Kinetic UV-vis decomposition in the presence of glutathione; format: physicochemical; conditions: PBS pH 7.4 + 2-fold GSH, room temperature
[4] = format: physicochemical; conditions: for k (min^−1) in 1:1 MeOH : 0.1 N NaOH / k (min^−1) in 1:1 MeOH : PBS / t1/2 (min) in 1:1 MeOH : 0.1 N NaOH: decomposition; for k (min^−1) in 1:1 MeOH : PBS: 1:1 MeOH:PBS (100 mM, pH 7.4), room temperature
Method in brief: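 The test compound in MeOH (1 mL) was mixed with 1 mL of 100 mM PBS pH 7.4 or 0.1 M NaOH in a sealed cuvette at rt. Loss of absorbance at 667 nm was read every 15 min for 10 h. Rate constants and half-lives came from the exponential decay.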

GAPDH [5] = molecular target: T1, GAPDH; experiment: Reversibility of GAPDH inhibition by DTT; format: biochemical; conditions: GAPDH incubated with compound 1 hr, then DTT (10 mM) 1 hr
[6] = system: human platelet activation induced by (ADP); experiment: Platelet activation inhibition; format: cell-based; conditions: for platelet activation inhibition: PRP, ADP 5 μM
[7] = system: human platelet aggregation induced by ADP; experiment: Platelet aggregation inhibition; format: cell-based; conditions: PRP, ADP 5 μM
Method in brief: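 Human PRP came from blood spun at 100 g for 10 min, and PPP from PRP spun at 4500 g for 10 min. PRP or PPP plus CaCl₂ (2 mM) went into wells. The test compound (100, 75, 50, 10 µM) was added for 20 min at rt, then ADP 5 µM. Light transmission was read every 20 s with double-orbital agitation and normalised to PPP = 100% and PRP = 0%.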

[8] = system: porcine liver esterase (PLE); experiment: Kinetic UV-vis decomposition in the presence of porcine liver esterase; format: in vitro ADME; conditions: PBS buffer (3 % DMF) + PLE
GAPDH [9] = molecular target: T1, GAPDH; experiment: HPLC-HRMS assay of GAPDH modification; format: biochemical; conditions: incubated 1 hr rt, tryptic digestion
Method in brief: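 Lyophilised GAPDH dissolved in 100 mM PBS pH 7.4, concentration set by A280 (ε 14600 M⁻¹cm⁻¹). Protein 100 µM final with test compound 1 mM final (added from MeOH stock) in water, 1 h rt. Trypsin digest (20:1 ratio) at 37 °C for 17 h, then diluted to 10 µM peptide. C18 LC with 0.1% formic acid water/MeOH gradient (5–95% over 10 min). Orbitrap HRMS, positive ESI. No-compound control.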

[10] = 1:1 MeOH:phosphate buffered saline, pH 7.4

T1 sequence (P46406 whole entry): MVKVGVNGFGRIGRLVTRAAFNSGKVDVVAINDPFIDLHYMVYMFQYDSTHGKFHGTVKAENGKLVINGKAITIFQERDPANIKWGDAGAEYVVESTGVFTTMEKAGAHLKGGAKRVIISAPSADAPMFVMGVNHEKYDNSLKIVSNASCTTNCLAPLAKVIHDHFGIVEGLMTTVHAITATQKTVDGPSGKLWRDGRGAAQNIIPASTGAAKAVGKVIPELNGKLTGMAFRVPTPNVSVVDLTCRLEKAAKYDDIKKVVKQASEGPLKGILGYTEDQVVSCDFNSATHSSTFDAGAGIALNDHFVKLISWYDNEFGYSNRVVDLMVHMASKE

| t1/2 (min) in PBS + 2-fold GSH [3] | half-life at 30 mM [4, 10] | % of GAPDH activity restored by the addition of DTT (GAPDH [5]) | Compound | Products, GAPDH tryptic peptide V233-R246 (GAPDH [1]) | k (min^−1) in PBS + 2-fold GSH [3] | k (min^−1) in 1:1 MeOH : PBS [4] | other results |
| --- | --- | --- | --- | --- | --- | --- | --- |
| – | – | – | CC(=O)OC1(N=O)CCCCC1 [Compound 1, 1-nitrosocyclohexyl acetate] | sulfinic acid as a major product | – | – | – |
| – | – | – | O=NC1(OC(=O)C(F)(F)F)CCCCC1 [Compound 2, 1-nitrosocyclohexyl trifluoroacetate] | sulfinamide as a major product and sulfinic acid as a minor product | – | – | t1/2 of HNO release [2]: 121 milliseconds (ms) |
| 99 min | 31.7 h | – | CC(C)(C)C(=O)OC1(N=O)CCOCC1 [Compound 5, 4-Nitrosotetrahydro-2H-pyran-4-yl pivalate] | – | 0.007 min⁻¹ | 0.00036 min⁻¹ | half-life at 30 mM ([4]; 1:1 MeOH:0.1 N NaOH): 31.2 h; k (min^−1) in 1:1 MeOH : 0.1 N NaOH ([4]; 1:1 MeOH:0.1 N NaOH): 0.00037 min⁻¹ |
| – | – | – | [Na+].[Na+].[O-][N+]([O-])=NO [AS, Angeli’s salt (Na2N2O3, AS)] | sulfinamide as a major product and sulfinic acid as a minor product; also recorded: Sulfinamide; RSONH2; also recorded: Sulfinic acid; RSOOH | – | – | Products, GAPDH tryptic peptide I144-K160 (GAPDH [1]; comparison): Internal disulfide; RSSR |
| 65 min | 13 h | 22% | CC(=O)OC1(N=O)CCOCC1 [Compound 4, 4-Nitrosotetrahydro-2H-pyran-4-yl acetate] | – | 0.011 min⁻¹ | 0.00089 min⁻¹ | half-life at 30 mM ([4]; 1:1 MeOH:0.1 N NaOH): 0.2 h; k (min^−1) in 1:1 MeOH : 0.1 N NaOH ([4]; 1:1 MeOH:0.1 N NaOH): 0.057 min⁻¹ |
| 12 min | 2 h | 9% | CC(Cl)(Cl)C(=O)OC1(N=O)CCOCC1 [Compound 7, 4-Nitrosotetrahydro-2H-pyran-4-yl 2,2-dichloropropanoate] | – | 0.0578 min⁻¹ | 0.0058 min⁻¹ | t1/2 (min) in 1:1 MeOH : 0.1 N NaOH ([4]; 1:1 MeOH:0.1 N NaOH): decompose immediately and Fast; decomposition rate constant k with PLE [8]: 0.03 min⁻¹; Products, GAPDH tryptic peptide I144-K160 (GAPDH [9]): Internal disulfide; RSSR; Products, GAPDH tryptic peptide V233-R246 (GAPDH [9]): Sulfinamide; RSONH2; also recorded: Sulfinic acid; RSOOH |

| Compound | t1/2 (min) in PBS + 2-fold GSH [3] | half-life at 30 mM [4, 10] | % of GAPDH activity restored by the addition of DTT (GAPDH [5]) | Products, GAPDH tryptic peptide V233-R246 (GAPDH [1]) | k (min^−1) in PBS + 2-fold GSH [3] | k (min^−1) in 1:1 MeOH : PBS [4] | other results |
| --- | --- | --- | --- | --- | --- | --- | --- |
| O=NC1(OC(=O)C(Cl)(Cl)Cl)CCOCC1 [Compound 6, 4-Nitrosotetrahydro-2H-pyran-4-yl 2,2,2-trichloroacetate] | 4 min | 0.833 h | 19% | – | 0.173 min⁻¹ | 0.014 min⁻¹ | platelet activation inhibition ([6]; 1 μM): lower activity; inhibition of expression of the activated marker (CD62P) ([6]; 10 μM, PRP incubated with ADP (2 μM)): 83%; platelet activation inhibition ([6]; 100, 75, 50, and 10 μM): potent and similar effect; t1/2 (min) in 1:1 MeOH : 0.1 N NaOH ([4]; 1:1 MeOH:0.1 N NaOH): decompose immediately and Fast; inhibition of platelet aggregation ([7]; 10 μM, compared with positive control (PRP + ADP)): no effect; inhibition of platelet aggregation ([7]; 100 μM, 20 min incubation rt): Complete inhibition; inhibition of platelet aggregation ([7]; 50 and 75 μM): intermediate activities; decomposition rate constant k with PLE [8]: 0.087 min⁻¹; Products, GAPDH tryptic peptide I144-K160 (GAPDH [9]): Internal disulfide; RSSR; Products, GAPDH tryptic peptide V233-R246 (GAPDH [9]): Sulfinamide; RSONH2; also recorded: Sulfinic acid; RSOOH |
